Results: ChEMBL document CHEMBL4334522, “Optimization Strategy of Novel Peptide-Based Michael Acceptors for the Treatment of Human African Trypanosomiasis” (J Med Chem, 2019)
Activity calls are given as the source filed them. No cut-off for these calls is given here.

What was measured:
Procathepsin L [1] = molecular target: T1, Procathepsin L (Homo sapiens, UniProt P07711); experiment: Inhibition of human Cathepsin L assessed as first-order rate constant using Cbz-Phe-Arg-AMC as substrate by fluorescence assay
Target sequence in this assay (P07711 114-333 limits assumed): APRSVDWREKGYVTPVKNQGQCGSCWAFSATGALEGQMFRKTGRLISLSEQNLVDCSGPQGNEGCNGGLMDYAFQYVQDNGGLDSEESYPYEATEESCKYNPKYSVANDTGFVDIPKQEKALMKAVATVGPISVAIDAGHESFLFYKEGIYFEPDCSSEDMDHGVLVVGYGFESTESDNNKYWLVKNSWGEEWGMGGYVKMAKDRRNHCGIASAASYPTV

[2] = molecular target: Rhodesain (Trypanosoma brucei rhodesiense) (UniProt Q95PM0); experiment: Inhibition of Trypanosoma brucei rhodesiense rhodesain expressed in Pichia pastoris assessed as second order rate constant obtained from ratio of Kinact to Ki measured for 30 mins using Cbz-Phe-Arg-AMC as substrate by fluorescence assay
Rhodesain (Trypanosoma brucei rhodesiense), sequence (Q95PM0 1-450): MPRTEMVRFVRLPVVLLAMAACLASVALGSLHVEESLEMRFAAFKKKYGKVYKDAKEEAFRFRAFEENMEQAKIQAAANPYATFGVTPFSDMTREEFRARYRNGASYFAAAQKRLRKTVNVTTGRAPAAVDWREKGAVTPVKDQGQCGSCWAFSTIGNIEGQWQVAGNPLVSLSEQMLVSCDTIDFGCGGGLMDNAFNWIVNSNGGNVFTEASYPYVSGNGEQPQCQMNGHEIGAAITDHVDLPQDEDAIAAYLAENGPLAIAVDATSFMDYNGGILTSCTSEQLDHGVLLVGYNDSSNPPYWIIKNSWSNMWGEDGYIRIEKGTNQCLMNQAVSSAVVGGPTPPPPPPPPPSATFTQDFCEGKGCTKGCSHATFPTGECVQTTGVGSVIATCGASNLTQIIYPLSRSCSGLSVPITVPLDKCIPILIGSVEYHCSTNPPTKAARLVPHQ
Outline: (§1)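 Continuous rhodesain assay using 7 inhibitor concentrations spanning minimal to full inhibition, with 10 µM Cbz-Phe-Arg-AMC. Buffer: 50 mM sodium acetate pH 5.5, 5 mM EDTA, 200 mM NaCl, 0.005% Brij 35; enzyme buffer had 5 mM DTT instead. Read at room temperature for 30 min, ex 380/em 460 nm. kobs came from fitting progress curves to F = A(1−exp(−kobs·t)) + B. Fitting kobs against [I] hyperbolically gave kinac and Kiapp. Kiapp was corrected by (1+[S]/Km) with Km 0.9 µM, and k2nd = kinac/Ki. Each assay was run twice in duplicate.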

[3] = molecular target: Rhodesain (Trypanosoma brucei rhodesiense) (UniProt Q95PM0); experiment: Inhibition of Trypanosoma brucei rhodesiense rhodesain expressed in Pichia pastoris assessed as first-order rate constant measured for 30 mins using Cbz-Phe-Arg-AMC as substrate by fluorescence assay; outline: as §1
[4] = test system: Trypanosoma brucei brucei; experiment: Antitrypanosomal activity against blood stage form of Trypanosoma brucei brucei 449 incubated for 24 hrs by ATPlite assay; format: functional, organism-based; conditions: Trypanosoma brucei, 449, 24 h
Outline: (§2)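 Bloodstream-form T. b. brucei 449 (Lister 427 descendant) cultured in HMI-9 with 10% FCS, penicillin/streptomycin and 0.2 µg/mL phleomycin at 37°C, 5% CO2. Cells seeded at 2500 cells/mL. Compounds from 5 mM stocks were serially diluted 1:2 to give 16.7 µM to 32.5 nM final. Controls: 0.3% DMSO (negative) and 10% DMSO (positive). Incubated 24 h or 48 h, in two separate triplicates. Viability read by ATPlite luminescence; EC50 taken from dose-response curves.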

[5] = molecular target: Rhodesain (Trypanosoma brucei rhodesiense) (UniProt Q95PM0); experiment: Inhibition of Trypanosoma brucei rhodesiense rhodesain expressed in Pichia pastoris at 50 uM measured for 30 mins using Cbz-Phe-Arg-AMC as substrate by fluorescence assay relative to control
Outline: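 Recombinant rhodesain screened with inhibitor at 50 µM against an equivalent DMSO negative control. AMC release from 10 µM Cbz-Phe-Arg-AMC was followed continuously for 30 min.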

[6] = molecular target: Rhodesain (Trypanosoma brucei rhodesiense) (UniProt Q95PM0); experiment: Irreversible inhibition of Trypanosoma brucei rhodesiense rhodesain expressed in Pichia pastoris at 0.005 to 0.5 nM measured for 30 mins using Cbz-Phe-Arg-AMC as substrate by fluorescence assay; outline: as §1
Rhodesain = Rhodesain (Trypanosoma brucei rhodesiense, UniProt Q95PM0); experiment: Inhibition of Trypanosoma brucei rhodesiense rhodesain expressed in Pichia pastoris assessed as inhibition constant measured for 30 mins using Cbz-Phe-Arg-AMC as substrate by fluorescence assay
Rhodesain, sequence (Q95PM0 whole entry): as the sequence (Q95PM0 1-450) above
Outline: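 Recombinant rhodesain, continuous fluorimetric assay with Cbz-Phe-Arg-AMC at 10 µM, ex 380/em 460 nm, read 30 min at room temperature. Buffer: 50 mM sodium acetate pH 5.5, 5 mM EDTA, 200 mM NaCl, 0.005% Brij 35; enzyme buffer has 5 mM DTT. Seven inhibitor concentrations. kobs from progress-curve fits, hyperbolic fit gives Kiapp, corrected with Km 0.9 µM to Ki. Two independent assays in duplicate.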

Procathepsin L [7] = molecular target: T1, Procathepsin L; experiment: Inhibition of human Cathepsin L assessed as second order rate constant obtained from ratio of Kinact to Ki using Cbz-Phe-Arg-AMC as substrate by fluorescence assay
Target sequence in this assay (P07711 114-333 limits assumed): as the sequence (P07711 114-333 limits assumed) above

[8] = test system: Trypanosoma brucei brucei; experiment: Antitrypanosomal activity against blood stage form of Trypanosoma brucei brucei 449 incubated for 48 hrs by ATPlite assay; format: functional, organism-based; conditions: Trypanosoma brucei, 449, 48 h; outline: as §2
Procathepsin L [9] = molecular target: T1, Procathepsin L; experiment: Inhibition of human Cathepsin L assessed as inhibition constant using Cbz-Phe-Arg-AMC as substrate by fluorescence assay
Target sequence in this assay (P07711 whole entry): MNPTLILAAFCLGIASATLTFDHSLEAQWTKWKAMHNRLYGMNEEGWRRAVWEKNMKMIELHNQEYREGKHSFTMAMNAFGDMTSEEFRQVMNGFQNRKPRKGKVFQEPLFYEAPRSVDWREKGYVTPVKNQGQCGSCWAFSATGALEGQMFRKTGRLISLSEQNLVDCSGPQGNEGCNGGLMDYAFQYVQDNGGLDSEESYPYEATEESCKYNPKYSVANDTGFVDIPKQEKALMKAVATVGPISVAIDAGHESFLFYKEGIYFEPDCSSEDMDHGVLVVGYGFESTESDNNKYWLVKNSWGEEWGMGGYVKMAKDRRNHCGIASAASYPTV

SMILES	Kinact (Procathepsin L [1]) [min⁻¹]	K [2] [×10³ /M/min]	Kinact [3] [min⁻¹]	EC50 [4] [nM]	inhibition [5] [%]	inhibition [6]	Ki (Rhodesain) [nM]	K (Procathepsin L [7]) [×10³ /M/min]	EC50 [8] [nM]	Ki (Procathepsin L [9]) [nM]
CC(=O)/C=C/[C@H](CCc1ccccc1)NC(=O)[C@H](Cc1ccccc1)NC(=O)c1ccc(F)cc1	0.0018	881000	0.0009	5100	85 to 100	Active	0.0011	1230	3600	1.5
CC(=O)/C=C/[C@H](CCc1ccccc1)NC(=O)[C@H](CCc1ccccc1)NC(=O)OCc1ccccc1	0.0056	137	0.00072	550	85 to 100		5.54	12	440	453
CC(=O)/C=C/[C@H](CCc1ccccc1)NC(=O)[C@H](Cc1ccccc1)NC(=O)c1ccc2c(c1)OCCO2	0.0076	7200	0.0043		85 to 100		0.74	102		78.2
CC(=O)/C=C/[C@H](CCc1ccccc1)NC(=O)[C@H](Cc1ccccc1)NC(=O)N1CCOCC1	0.0039	157	0.00049		85 to 100		3.1	23		175
CC(=O)/C=C/[C@H](CCc1ccccc1)NC(=O)[C@H](Cc1ccccc1)NC(=O)c1c(F)cccc1F	0.002	151000	0.0012		85 to 100		0.0076	8.9		230
CC(=O)/C=C/[C@H](CCc1ccccc1)NC(=O)[C@H](Cc1ccccc1)NC(=O)c1cccc(F)c1	0.0019	149000	0.0032		85 to 100		0.023	41		47
CC(=O)/C=C/[C@H](CCc1ccccc1)NC(=O)[C@H](Cc1ccccc1)NC(=O)c1ccc(Cl)cc1	0.0018	29300	0.0008	4800	85 to 100		0.029	3030	3200	0.6
CC(=O)/C=C/[C@H](CCc1ccccc1)NC(=O)[C@H](Cc1ccccc1)NC(=O)c1ccc2c(c1)OCO2	0.0016	15300	0.0005	5000	85 to 100		0.034	157	3700	10.2
CCC(=O)/C=C/[C@H](CCc1ccccc1)NC(=O)[C@H](Cc1ccccc1)NC(=O)OCc1ccccc1	0.0071	1800	0.00082		85 to 100		0.5	67		108
CC(=O)/C=C/[C@H](CCc1ccccc1)NC(=O)[C@H](Cc1ccccc1)NC(=O)N1CCN(C)CC1	0.0047	266	0.00042		85 to 100		1.8	31		158
CC(=O)/C=C/[C@H](CCc1ccccc1)NC(=O)[C@H](Cc1ccccc1)NC(=O)c1ccc(C(F)(F)F)cc1	0.0015	175000	0.00075		85 to 100		0.0044	380		4.1
CC(=O)/C=C/[C@H](CCc1ccccc1)NC(=O)[C@H](Cc1ccccc1)NC(=O)c1ccccc1F	0.0011	230000	0.0006		85 to 100		0.003	313		5.3
CC(=O)/C=C/[C@H](CCc1ccccc1)NC(=O)[C@H](Cc1ccccc1)NC(=O)Cc1ccc2c(c1)OCO2	0.0053	435	0.00085		85 to 100		2.1	59		90.3
CC(=O)/C=C/[C@H](CCc1ccccc1)NC(=O)[C@H](Cc1ccccc1)NC(=O)c1cc(F)cc(F)c1	0.0022	113000	0.0016	4000	85 to 100		0.015	156	3400	14.8
CC(=O)/C=C/[C@H](CCc1ccccc1)NC(=O)[C@H](Cc1ccccc1)NC(=O)c1ccc(F)cc1F	0.0015	107000	7e-05	740	85 to 100		0.0006	52	670	35
